≈ marks a conversion by molar mass, not a printed value. Calls of active or inactive are those of the source.
Tests used:
Mus musculus [1] = test: Toxicity in PS mouse allografted with mouse P388 cells assessed as change in body weight at 3.1 ug/kg relative to control; format: organism-based; conditions: in vivo, 0.0031 mg/kg
How it was run: (§1)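 P388 (PS) leukemia in mice, 6 mice per dose group. Weight change is the difference in grams between treated and control animals. Survivors are recorded on toxicity day, normally 4 days after the first injection.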

Mus musculus [2] = test: Toxicity in PS mouse allografted with mouse P388 cells assessed as change in body weight at 0.8 ug/kg relative to control; format: organism-based; conditions: in vivo, 0.0008 mg/kg
How it was run: (§2)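 PS (P388 leukemia) mice, six per dose group. Toxicity read as the difference in grams between the weights of treated and control animals.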

Mus musculus [3] = test: Toxicity in PS mouse allografted with mouse P388 cells assessed as change in body weight at 0.4 ug/kg relative to control; format: organism-based; conditions: in vivo, 0.0004 mg/kg; how it was run: as §2
Mus musculus [4] = test: Toxicity in PS mouse allografted with mouse P388 cells assessed as change in body weight at 0.2 ug/kg relative to control; format: organism-based; conditions: in vivo, 0.0002 mg/kg; how it was run: as §2
Mus musculus [5] = test: Toxicity in PS mouse allografted with mouse P388 cells assessed as survival at 50 ug/kg after 4 days; format: organism-based; conditions: in vivo, 0.05 mg/kg, 96 h
How it was run: (§3)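 PS (P388) leukemic mice, six started per dose group. Toxicity scored as survivors on the toxicity day over the number of mice started. The toxicity day is normally 4 days after the first injection.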

Mus musculus [6] = test: Toxicity in PS mouse allografted with mouse P388 cells assessed as survival at 100 ug/kg after 4 days; format: organism-based; conditions: in vivo, 0.1 mg/kg, 96 h; how it was run: as §3
Mus musculus [7] = test: Toxicity in PS mouse allografted with mouse P388 cells assessed as survival at 25 ug/kg after 4 days; format: organism-based; conditions: in vivo, 0.025 mg/kg, 96 h; how it was run: as §3
Mus musculus [8] = test: Toxicity in PS mouse allografted with mouse P388 cells assessed as survival at 12.5 ug/kg after 4 days; format: organism-based; conditions: in vivo, 0.0125 mg/kg, 96 h; how it was run: as §3
Mus musculus [9] = test: Toxicity in PS mouse allografted with mouse P388 cells assessed as survival at 3.1 ug/kg after 4 days; format: organism-based; conditions: in vivo, 0.0031 mg/kg, 96 h; how it was run: as §3
Mus musculus [10] = test: Toxicity in PS mouse allografted with mouse P388 cells assessed as survival at 0.8 ug/kg after 4 days; format: organism-based; conditions: in vivo, 0.0008 mg/kg, 96 h; how it was run: as §3
Mus musculus [11] = test: Toxicity in PS mouse allografted with mouse P388 cells assessed as survival at 0.4 ug/kg after 4 days; format: organism-based; conditions: in vivo, 0.0004 mg/kg, 96 h; how it was run: as §3
Mus musculus [12] = test: Toxicity in PS mouse allografted with mouse P388 cells assessed as survival at 0.2 ug/kg after 4 days; format: organism-based; conditions: in vivo, 0.0002 mg/kg, 96 h; how it was run: as §3
Mus musculus [13] = test: Toxicity in PS mouse allografted with mouse P388 cells assessed as survival at 6.3 ug/kg after 4 days; format: organism-based; conditions: in vivo, 0.0063 mg/kg, 96 h; how it was run: as §3
Mus musculus [14] = test: Toxicity in PS mouse allografted with mouse P388 cells assessed as survival at 1.1 ug/kg after 4 days; format: organism-based; conditions: in vivo, 0.0011 mg/kg, 96 h; how it was run: as §3
Mus musculus [15] = test: Toxicity in PS mouse allografted with mouse P388 cells assessed as change in body weight at 100 ug/kg relative to control; format: organism-based; conditions: in vivo, 0.1 mg/kg; how it was run: as §1
Mus musculus [16] = test: Toxicity in PS mouse allografted with mouse P388 cells assessed as change in body weight at 50 ug/kg relative to control; format: organism-based; conditions: in vivo, 0.05 mg/kg; how it was run: as §1
Mus musculus [17] = test: Toxicity in PS mouse allografted with mouse P388 cells assessed as change in body weight at 25 ug/kg relative to control; format: organism-based; conditions: in vivo, 0.025 mg/kg; how it was run: as §1
Mus musculus [18] = test: Toxicity in PS mouse allografted with mouse P388 cells assessed as change in body weight at 12.5 ug/kg relative to control; format: organism-based; conditions: in vivo, 0.0125 mg/kg; how it was run: as §1
Mus musculus [19] = test: Toxicity in PS mouse allografted with mouse P388 cells assessed as change in body weight at 6.3 ug/kg relative to control; format: organism-based; conditions: in vivo, 0.0063 mg/kg; how it was run: as §1
Mus musculus [20] = test: Toxicity in PS mouse allografted with mouse P388 cells assessed as change in body weight at 1.1 ug/kg relative to control; format: organism-based; conditions: in vivo, 0.0011 mg/kg; how it was run: as §1
P388 [21] = test: Antitumor activity against mouse P388 cells allografted in PS mouse assessed as median survival time at 100 ug/kg relative to control; format: functional
How it was run: (§4)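 P388 leukemia (PS) in mice, six mice started per dose group. Read-out is T/C: median survival time of the treated group divided by that of the untreated control group, expressed as a percent. The NIH protocol counts a compound as active when T/C > 125%.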

P388 [22] = test: Antitumor activity against mouse P388 cells allografted in PS mouse assessed as median survival time at 50 ug/kg relative to control; format: functional; how it was run: as §4
P388 [23] = test: Antitumor activity against mouse P388 cells allografted in PS mouse assessed as median survival time at 25 ug/kg relative to control; format: functional; how it was run: as §4
P388 [24] = test: Antitumor activity against mouse P388 cells allografted in PS mouse assessed as median survival time at 12.5 ug/kg relative to control; format: functional; how it was run: as §4
P388 [25] = test: Antitumor activity against mouse P388 cells allografted in PS mouse assessed as median survival time at 3.1 ug/kg relative to control; format: functional; how it was run: as §4
P388 [26] = test: Antitumor activity against mouse P388 cells allografted in PS mouse assessed as median survival time at 0.8 ug/kg relative to control; format: functional; how it was run: as §4
P388 [27] = test: Antitumor activity against mouse P388 cells allografted in PS mouse assessed as median survival time at 0.4 ug/kg relative to control; format: functional; how it was run: as §4
P388 [28] = test: Antitumor activity against mouse P388 cells allografted in PS mouse assessed as median survival time at 0.2 ug/kg relative to control; format: functional; how it was run: as §4
P388 [29] = test: Antitumor activity against mouse P388 cells allografted in PS mouse assessed as median survival time at 6.3 ug/kg relative to control; format: functional; how it was run: as §4
P388 [30] = test: Antitumor activity against mouse P388 cells allografted in PS mouse assessed as median survival time at 1.1 ug/kg relative to control; format: functional; how it was run: as §4
KB = test: Cytotoxicity against human KB cells; format: functional; conditions: read-out: ED50 (the source's name)
Tubulin (Homo sapiens) = Tubulin (Homo sapiens) (UniProt P68371+Q9H4B7+P0DPH7+P68366+Q13509+Q71U36+P04350+Q3ZCM7+P07437+P68363+Q9BQE3+Q6PEY2+Q13885+Q9BVA1+Q9BUF5); test: Inhibition of brain tubulin polymerization (unknown origin) at 37 degC by spectrophotometry
Paracentrotus lividus = test: Antimitotic activity against sea urchin eggs assessed as drug level causing inhibition of mitosis; format: functional; conditions: Egg
Mus musculus [31] = test: Toxicity in PS mouse allografted with mouse P388 cells assessed as survival at 6.2 ug/kg after 4 days; format: organism-based; conditions: in vivo, 0.0062 mg/kg, 96 h; how it was run: as §3
Mus musculus [32] = test: Toxicity in PS mouse allografted with mouse P388 cells assessed as survival at 1.6 ug/kg after 4 days; format: organism-based; conditions: in vivo, 0.0016 mg/kg, 96 h; how it was run: as §3
Mus musculus [33] = test: Toxicity in PS mouse allografted with mouse P388 cells assessed as survival at 200 ug/kg after 4 days; format: organism-based; conditions: in vivo, 0.2 mg/kg, 96 h; how it was run: as §3
Mus musculus [34] = test: Toxicity in PS mouse allografted with mouse P388 cells assessed as survival at 1.5 ug/kg after 4 days; format: organism-based; conditions: in vivo, 0.0015 mg/kg, 96 h; how it was run: as §3
Mus musculus [35] = test: Toxicity in PS mouse allografted with mouse P388 cells assessed as change in body weight at 6.2 ug/kg relative to control; format: organism-based; conditions: in vivo, 0.0062 mg/kg; how it was run: as §1
Mus musculus [36] = test: Toxicity in PS mouse allografted with mouse P388 cells assessed as change in body weight at 200 ug/kg relative to control; format: organism-based; conditions: in vivo, 0.2 mg/kg; how it was run: as §1
Mus musculus [37] = test: Toxicity in PS mouse allografted with mouse P388 cells assessed as change in body weight at 1.5 ug/kg relative to control; format: organism-based; conditions: in vivo, 0.0015 mg/kg; how it was run: as §2
P388 [38] = test: Antitumor activity against mouse P388 cells allografted in PS mouse assessed as median survival time at 6.2 ug/kg relative to control; format: functional; how it was run: as §4
P388 [39] = test: Antitumor activity against mouse P388 cells allografted in PS mouse assessed as median survival time at 200 ug/kg relative to control; format: functional; how it was run: as §4
P388 [40] = test: Antitumor activity against mouse P388 cells allografted in PS mouse assessed as median survival time at 1.5 ug/kg relative to control; format: functional; how it was run: as §4

COc1cc2cc(c1Cl)N(C)C(=O)/C=C/[C@]1(C)O[C@H]1[C@H](C)[C@@H]1C[C@@](O)(NC(=O)O1)[C@H](OC)/C=C/C=C(\C)C2
Activity (Mus musculus [1]): 0.4 g | Activity (Mus musculus [2]): 2.8 g | Activity (Mus musculus [3]): 2.5 g | Activity (Mus musculus [4]): 2.1 g | Activity (Mus musculus [5]): Non-toxic | Activity (Mus musculus [6]): Non-toxic | Activity (Mus musculus [7]): Non-toxic | Activity (Mus musculus [8]): Non-toxic | Activity (Mus musculus [9]): Non-toxic | Activity (Mus musculus [10]): Non-toxic | Activity (Mus musculus [11]): Non-toxic | Activity (Mus musculus [12]): Non-toxic | Activity (Mus musculus [13]): Non-toxic | Activity (Mus musculus [14]): Non-toxic | Activity (Mus musculus [15]): 1 g | Activity (Mus musculus [16]): 2.6 g | Activity (Mus musculus [17]): 1.7 g | Activity (Mus musculus [18]): 1 g | Activity (Mus musculus [19]): 0.3 g | Activity (Mus musculus [20]): 2 g | T/C (P388 [21]): 110% | T/C (P388 [22]): <80% | T/C (P388 [23]): <80% | T/C (P388 [24]): <80% | T/C (P388 [25]): 90% | T/C (P388 [26]): 90% | T/C (P388 [27]): 90% | T/C (P388 [28]): 90% | T/C (P388 [29]): <80% | T/C (P388 [30]): 90% | EC50 (KB): 25 ng/mL (≈ 45.7 nM) | inhibition (Tubulin (Homo sapiens)): Active | Activity (Paracentrotus lividus): 1 µM

COc1cc2cc(c1Cl)N(C)C(=O)C[C@H](OC(C)=O)[C@]1(C)O[C@H]1[C@H](C)[C@@H]1C[C@@](O)(NC(=O)O1)[C@H](OC)/C=C/C=C(\C)C2
Activity (Mus musculus [1]): -1 g | Activity (Mus musculus [2]): 0 g | Activity (Mus musculus [5]): Non-toxic | Activity (Mus musculus [6]): Non-toxic | Activity (Mus musculus [7]): Non-toxic | Activity (Mus musculus [8]): Non-toxic | Activity (Mus musculus [31]): Non-toxic | Activity (Mus musculus [9]): Non-toxic | Activity (Mus musculus [32]): Non-toxic | Activity (Mus musculus [10]): Non-toxic | Activity (Mus musculus [33]): Non-toxic | Activity (Mus musculus [34]): Non-toxic | Activity (Mus musculus [15]): -0.6 g | Activity (Mus musculus [16]): -0.3 g | Activity (Mus musculus [17]): -1.2 g | Activity (Mus musculus [18]): 0.3 g | Activity (Mus musculus [35]): 0.5 g | Activity (Mus musculus [36]): -3.7 g | Activity (Mus musculus [37]): -1.1 g | T/C (P388 [21]): 230% | T/C (P388 [22]): 183% | T/C (P388 [23]): 173% | T/C (P388 [24]): 158% | T/C (P388 [38]): 150% | T/C (P388 [25]): 133% | T/C (P388 [26]): 110% | T/C (P388 [39]): 100% | T/C (P388 [40]): 150% | EC50 (KB): 0.0018 ng/mL (≈ 0.00296 nM) | inhibition (Tubulin (Homo sapiens)): Active | Activity (Paracentrotus lividus): 1 ×10⁻⁸ mol/L

Source: ChEMBL document CHEMBL3244382, “Structural requirements for antileukemic activity among the naturally occurring and semisynthetic maytansinoids” (J Med Chem, 1978)
